In series [1] the test system is MRC5 (ATCC – CCL-171, human diploid fibroblast cell line). In words: cells. Particulars: MRC5, read-out: IC50 MRC5.
For the next series, the system named is MCF-7 cells. In words: Colony formation assay. In kind it is cell-based.
For another series, the system named is MCF7 breast cancer cells. In words: Apoptosis, annexin V staining and flow cytometry. The series is classed as cell-based. A digest of the protocol: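 MCF7 cells were exposed to the test compounds for 24 or 48 h, with etoposide (10 μM) as the positive control and 0.1% DMSO as the untreated control. Cells were stained with annexin V and analysed by flow cytometry into live, early apoptotic and late apoptotic fractions.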
A general note: In flow cytometry, cells or beads pass a laser one at a time.

The test system of another series is MCF7 spheroids. Briefly: Spheroid formation assay. Particulars: 72 hours of treatment. In kind it is cell-based. A digest of the protocol: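 Agar was liquefied in normal saline, sterilized and cast into 3D molds, which were rinsed with culture medium. MCF7 cells were seeded onto the molds and left 20 min to adhere, then medium with varied test-compound concentrations was added. Spheroid dimensions were tracked by live-cell imaging and compared with untreated controls.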

Series [2] relates to A549 (ATCC – CCL-185, lung carcinoma). In words: MTT cell viability assay, A549. The series is classed as cell-based. Particulars: Homo sapiens, A549, read-out: IC50 A549. (In general: Tetrazolium dyes change colour on reduction, which living cells bring about.)
Another series concerns MCF7 cells. Briefly: Cell cycle analysis. In kind it is cell-based. Particulars: for S phase population / cells in G1 phase / cells in G2 (G2/M) phase: MCF7, 24 hours; for S phase population: compounds at IC50; for cells in G1 phase / cells in G2 (G2/M) phase / G1 phase population / G2 (G2/M) phase population: compounds at IC50, ETP 10 μM; for G1 phase population / G2 (G2/M) phase population: MCF7, 48 hours. In short, it runs like this: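 MCF7 cells were treated with the test compounds for 24 and 48 h, with etoposide as the positive control and 0.1% DMSO as the vehicle. Cells were stained with propidium iodide and their G1, S and G2 distribution was read by flow cytometry. n = 3; two-way ANOVA with Tukey's test.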

Series [3] relates to chorioallantoic membrane (CAM) blood vessel formation. Briefly: Ex ovo chorioallantoic membrane. In kind it is in vivo, chicken. Particulars: concentration-dependent, over time.
For series [4], the system named is HCT116 (ATCC – CCL-247, colon carcinoma). In words: MTT cell viability assay, HCT116. The series is classed as cell-based. Particulars: Homo sapiens, HCT-116, read-out: IC50 HCT116.
In another series the test system is MCF7 cell line. Briefly: γH2AX labelling for DNA double-strand breaks. The series is classed as cell-based. Particulars: compounds at IC50, etoposide 10 μM. A digest of the protocol:
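To detect DNA double-strand breaks, MCF7 cells were exposed to the test compounds for 24 and 48 h, with etoposide as the positive control and 0.1% DMSO as the vehicle. γH2AX labelling was quantified by flow cytometry. n = 3; two-way ANOVA with Tukey's test.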

The test system of series [5] is MRC5 (ATCC – CCL-171, human diploid fibroblast cell line).
Series [6] concerns MCF7 (ATCC – HTB-22, breast carcinoma). Briefly: MTT cell viability assay, MCF7. Particulars: for IC50: Homo sapiens, MCF7, read-out: IC50 MCF7; for higher potency compared to previously reported fused pyran derivative III: MCF7 IC50 versus III. The series is classed as cell-based.
Where [7] appears, read: MCF7, 24 hours, compounds at IC50.
Setting [8] is: MCF7, 24 hours, compounds at IC50, etoposide 10 μM.
Where [9] appears, read: MCF7, 48 hours, compounds at IC50, etoposide 10 μM.

The values that follow come from publication PMC12135072 (RSC Medicinal Chemistry, 2025).

Take `Cc1nccn1-c1ccc(C2C(C#N)=C(N)OC3=C2C(=O)CC(C)(C)C3)cc1` (stereo not shown) [Compound 8a, 2-Amino-7,7-dimethyl-4-(4-(2-methyl-1H-imidazol-1-yl)phenyl)-5-oxo-5,6,7,8-tetrahydro-4H-chromene-3-carbonitrile]: the 50% inhibitory concentration (IC50) in [1] is over 200 µM; in [2], 111 ± 4.91 µM; in series [4] it was 143 ± 6.35 µM; in [6], 8.24 ± 0.19 µM. Besides, the “percentage of colony formation” value stood at 94.3 ± 4.04% in the series on MCF-7 cells (MCF-7, compound at IC10); 74.3 ± 2.08% in the series on MCF-7 cells (MCF-7, compound at IC50); 5.67 ± 4.04% in the series with MCF-7 cells (MCF-7, compound at IC90). The compound also registered a live cells in the series with MCF7 breast cancer cells (setting [7]) of 86.4 ± 0.15%. Besides, the early apoptotic cells with MCF7 breast cancer cells (setting [8]) stood at 4.27 ± 0.20%; in the series on MCF7 breast cancer cells (setting [9]), 5.89 ± 0.20%. The late apoptotic cells in the series with MCF7 breast cancer cells (setting [8]) is 7.6 ± 0.01%; in the series with MCF7 breast cancer cells (setting [9]), 6.17 ± 0.13%. Besides, the “spheroid size versus untreated control” value in the series on MCF7 spheroids is given as “pronounced reduction in size”. In the series on MCF7 cells, this compound yielded a S phase population of 21.11 ± 3.39%. In addition, in the series on MCF7 cells, the “cells in G1 phase” value is given as 37.08 ± 5.07%. Also, the “cells in G2 (G2/M) phase” value with MCF7 cells amounted to 30.63 ± 4.35%. Further, in the series with MCF7 cells, the G1 phase population was 47.08 ± 0.6%. Besides, the “new blood vessel formation versus untreated controls” value in series [3] was “significant reduction in new blood vessel formation”. The γH2AX levels in the series with MCF7 cell line (MCF7, 24 hours) was 2.89 ± 0.99; with MCF7 cell line (MCF7, 48 hours), 20.3 ± 2.74. Besides, the “toxicity to MRC5 (MCR5) cells” value in series [5] is “nontoxic”. For the same compound, in series [6], the “higher potency compared to previously reported fused pyran derivative III” value stood at 1.5 fold.

For `Cc1cn(-c2ccc(C3C(C#N)=C(N)OC4=C3C(=O)CC(C)(C)C4)cc2)cn1` (stereo not shown) [Compound 8b, 2-Amino-7,7-dimethyl-4-(4-(4-methyl-1H-imidazol-1-yl)phenyl)-5-oxo-5,6,7,8-tetrahydro-4H-chromene-3-carbonitrile], the half-inhibitory concentration (IC50) in series [1] was over 200 µM; in series [2] it was 110 ± 4.94 µM; in series [4] it was 129 ± 5.79 µM; in series [6], 4.22 ± 0.81 µM. In addition, the “percentage of colony formation” value was 97.7 ± 1.53% in the series on MCF-7 cells (MCF-7, compound at IC10); 76 ± 2.65% with MCF-7 cells (MCF-7, compound at IC50); 15 ± 5% in the series on MCF-7 cells (MCF-7, compound at IC90). Moreover, the live cells in the series on MCF7 breast cancer cells (setting [7]) turned out to be 87.55 ± 0.08%; in the series with MCF7 breast cancer cells (setting [9]) it was 84.45 ± 0.64%. Also, the early apoptotic cells is 2.66 ± 0.12% in the series on MCF7 breast cancer cells (setting [8]) and 5.27 ± 0.13% in the series with MCF7 breast cancer cells (setting [9]). In addition, the late apoptotic cells is listed as 7.87 ± 0.02% with MCF7 breast cancer cells (setting [8]) and 9.46 ± 0.22% in the series with MCF7 breast cancer cells (setting [9]). In the series with MCF7 breast cancer cells (MCF7, 48 hours, compound at IC50), the debris/dead cells is 0.82 ± 0.30%. In the series with MCF7 spheroids, the “spheroid size versus untreated control” value is reported as “marked reduction in size”. In the series on MCF7 cells, this compound yielded a S phase population of 15.11 ± 2.59%. Moreover, the “cells in G1 phase” value with MCF7 cells was found to be 41.59 ± 7.44%. Also, the “cells in G2 (G2/M) phase” value with MCF7 cells came out at 30.79 ± 5.11%. For the same compound, the G1 phase population in the series on MCF7 cells is reported as 45.22 ± 0.82%. For the same compound, in the series on MCF7 cells, the “G2 (G2/M) phase population” value is 28.83 ± 0.52%. Further, the “new blood vessel formation versus untreated controls” value in [3] is given as “significant reduction in new blood vessel formation”. In addition, the γH2AX levels with MCF7 cell line (MCF7, 24 hours) amounted to 4.71 ± 0.75; in the series with MCF7 cell line (MCF7, 48 hours), 21.62 ± 3.38. Also, the “toxicity to MRC5 (MCR5) cells” value in series [5] is “nontoxic”. The “higher potency compared to previously reported fused pyran derivative III” value in series [6] worked out at 3 fold.

On to `COc1cc([C@@H]2c3cc4c(cc3[C@@H](O[C@@H]3O[C@@H]5CO[C@@H](C)O[C@H]5[C@H](O)[C@H]3O)[C@H]3COC(=O)[C@H]23)OCO4)cc(OC)c1O` [Etoposide, reference compound], for which, in the series on MCF7 breast cancer cells (setting [8]), the early apoptotic cells was determined as 6.42 ± 0.27% and the late apoptotic cells was 12.25 ± 0.08%. In addition, in the series with MCF7 breast cancer cells (setting [9]), the early apoptotic cells is on record as 3.28 ± 0.16%, the late apoptotic cells is 11.8 ± 0.29% and the live cells worked out at 83.15 ± 0.50%. In the series on MCF7 cells, the “cells in G1 phase” value was 26.61 ± 0.54%, the “cells in G2 (G2/M) phase” value is recorded as 49.03 ± 0.99%, the G1 phase population is recorded as 18.3 ± 1.67% and the “G2 (G2/M) phase population” value worked out at 59.36 ± 4.79%. For the same compound, the γH2AX levels in the series on MCF7 cell line (MCF7, 24 hours) was 8.8 ± 0.62. The compound also yielded a γH2AX levels with MCF7 cell line (MCF7, 48 hours) of 39.44 ± 1.69.

The term IC50 denotes the concentration that gives 50% inhibition.
